In brackets after ≈: the same amount, converted by molar mass.
What was measured:
[1] = tested on: Staphylococcus aureus; assay: Antibacterial activity against methicillin resistant Staphylococcus aureus clinical isolate 3 incubated for 7 to 14 days by microdilution resazurin assay
[2] = tested on: Staphylococcus aureus; assay: Antibacterial activity against methicillin resistant Staphylococcus aureus clinical isolate 1 incubated […] by microdilution resazurin assay; type: functional; settings: Staphylococcus aureus, isolate 1; read-out: MIC
[3] = tested on: Staphylococcus aureus; assay: Antibacterial activity against methicillin resistant Staphylococcus aureus clinical isolate 9 incubated […] by microdilution resazurin assay; type: functional; settings: Staphylococcus aureus, isolate 9; read-out: MIC
[4] = Cytotoxicity against human WS1 cells by resazurin reduction assay; type: cell-based; settings: Homo sapiens, WS1
Outline: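 WS1 human fibroblast line; resazurin reduction test, slightly modified from an earlier method. Etoposide served as positive control.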

[5] = tested on: Staphylococcus aureus; assay: Antibacterial activity against methicillin resistant Staphylococcus aureus clinical isolate 5 incubated […] by microdilution resazurin assay; type: functional; settings: Staphylococcus aureus, isolate 5; read-out: MIC
[6] = tested on: Staphylococcus aureus; assay: Antibacterial activity against methicillin resistant Staphylococcus aureus clinical isolate 8 incubated […] by microdilution resazurin assay; type: functional; settings: Staphylococcus aureus, isolate 8; read-out: MIC
[7] = tested on: Staphylococcus aureus; assay: Antibacterial activity against methicillin resistant Staphylococcus aureus clinical isolate 10 incubated […] by microdilution resazurin assay; type: functional; settings: Staphylococcus aureus, isolate 10; read-out: MIC
[8] = tested on: Staphylococcus aureus; assay: Antibacterial activity against Staphylococcus aureus ATCC 25923 incubated […] by microdilution resazurin assay; type: functional; settings: Staphylococcus aureus, ATCC 25923; read-out: MIC
[9] = tested on: Staphylococcus aureus; assay: Antibacterial activity against methicillin resistant Staphylococcus aureus clinical isolate 7 incubated […] by microdilution resazurin assay; type: functional; settings: Staphylococcus aureus, isolate 7; read-out: MIC
[10] = tested on: Staphylococcus aureus; assay: Antibacterial activity against methicillin resistant Staphylococcus aureus clinical isolate 2 incubated […] by microdilution resazurin assay; type: functional; settings: Staphylococcus aureus, isolate 2; read-out: MIC
[11] = tested on: Staphylococcus aureus; assay: Antibacterial activity against methicillin resistant Staphylococcus aureus clinical isolate 4 incubated for 7 to 14 days by microdilution resazurin assay
[12] = tested on: Staphylococcus aureus; assay: Antibacterial activity against methicillin resistant Staphylococcus aureus clinical isolate 6 incubated […] by microdilution resazurin assay; type: functional; settings: Staphylococcus aureus, isolate 6; read-out: MIC

Structure (SMILES) | MIC [1] [µM] | MIC [2] [µM] | MIC [3] [µM] | IC50 [4] [µM] | MIC [5] [µM] | MIC [6] [µM] | MIC [7] [µM] | MIC [8] [µM] | MIC [9] [µM] | MIC [10] [µM] | MIC [11] [µM] | MIC [12] [µM]
COc1ccc(CCC(=O)c2c(O)cc(O)c3c2O[C@H](c2ccc(O)cc2)CC3)cc1 | > 50 | > 50 | > 50 | > 10 | > 50 | > 50 | > 50 | > 50 | > 50 | > 50 | > 50 | > 50
O=C(CCc1ccccc1)c1c(O)cc(O)c(C/C=C/c2ccc(O)cc2)c1O | 6 (≈ 2.34 µg/mL) | 6 (≈ 2.34 µg/mL) | 3 (≈ 1.17 µg/mL) | > 10 | 3 (≈ 1.17 µg/mL) | 3 (≈ 1.17 µg/mL) | 6 (≈ 2.34 µg/mL) | 6 (≈ 2.34 µg/mL) | 6 (≈ 2.34 µg/mL) | 6 (≈ 2.34 µg/mL) | 6 (≈ 2.34 µg/mL) | 50 (≈ 19.5 µg/mL)
O=C(CCc1ccc(O)cc1)c1c(O)cc(O)c2c1O[C@@H](c1ccc(O)cc1)[C@H](C/C=C/c1ccc(O)cc1)C2 | 13 (≈ 7 µg/mL) | 25 (≈ 13.5 µg/mL) | 13 (≈ 7 µg/mL) | > 10 | 13 (≈ 7 µg/mL) | 13 (≈ 7 µg/mL) | 13 (≈ 7 µg/mL) | 13 (≈ 7 µg/mL) | 6 (≈ 3.23 µg/mL) | 13 (≈ 7 µg/mL) | 25 (≈ 13.5 µg/mL) | 13 (≈ 7 µg/mL)
COc1cc(O)c(C(=O)CCc2ccc(O)cc2)c2c1CCC(c1ccc(O)cc1)O2 (centres undefined) | > 50 | > 50 | > 50 | > 10 | > 50 | > 50 | > 50 | > 50 | 50 (≈ 21 µg/mL) | 50 (≈ 21 µg/mL) | > 50 | 50 (≈ 21 µg/mL)
COc1ccc(CCC(=O)c2c(O)cc(O)c(C/C=C/c3ccc(O)cc3)c2O)cc1 | 13 (≈ 5.47 µg/mL) | 50 (≈ 21 µg/mL) | 25 (≈ 10.5 µg/mL) | > 10 | 13 (≈ 5.47 µg/mL) | 25 (≈ 10.5 µg/mL) | 25 (≈ 10.5 µg/mL) | > 50 | 25 (≈ 10.5 µg/mL) | 25 (≈ 10.5 µg/mL) | 13 (≈ 5.47 µg/mL) | 25 (≈ 10.5 µg/mL)
O=C(CCc1ccc(O)cc1)c1c(O)cc(O)c2c1O[C@H](c1ccc(O)cc1)[C@@H](C/C=C/c1ccc(O)cc1)C2 | 3 (≈ 1.62 µg/mL) | 3 (≈ 1.62 µg/mL) | 3 (≈ 1.62 µg/mL) | > 10 | 3 (≈ 1.62 µg/mL) | 3 (≈ 1.62 µg/mL) | 3 (≈ 1.62 µg/mL) | 6 (≈ 3.23 µg/mL) | 3 (≈ 1.62 µg/mL) | 3 (≈ 1.62 µg/mL) | 3 (≈ 1.62 µg/mL) | 3 (≈ 1.62 µg/mL)
COc1cc(O)c(C(=O)CCc2ccc(O)cc2)c(O)c1C/C=C/c1ccc(O)cc1 | 50 (≈ 21 µg/mL) | > 50 | > 50 | > 10 | 50 (≈ 21 µg/mL) | 50 (≈ 21 µg/mL) | 50 (≈ 21 µg/mL) | > 50 | 50 (≈ 21 µg/mL) | 50 (≈ 21 µg/mL) | 50 (≈ 21 µg/mL) | 50 (≈ 21 µg/mL)
COc1ccc(CCC(=O)c2c(O)cc(O)c3c2O[C@@H](c2ccc(O)cc2)CC3)cc1 | 13 (≈ 5.47 µg/mL) | 13 (≈ 5.47 µg/mL) | 13 (≈ 5.47 µg/mL) | > 10 | 13 (≈ 5.47 µg/mL) | 13 (≈ 5.47 µg/mL) | 25 (≈ 10.5 µg/mL) | 25 (≈ 10.5 µg/mL) | 13 (≈ 5.47 µg/mL) | 13 (≈ 5.47 µg/mL) | 25 (≈ 10.5 µg/mL) | 25 (≈ 10.5 µg/mL)
O=C(CCc1ccccc1)c1c(O)cc2c(c1O)C[C@@H](C/C=C/c1ccc(O)cc1)[C@H](c1ccc(O)cc1)O2 (racemic) | > 50 | > 50 | > 50 | > 10 | > 50 | > 50 | > 50 | > 50 | > 50 | > 50 | > 50 | > 50
COc1ccc(CCC(=O)c2c(O)cc(O)c(C(c3ccc(O)cc3)C(C/C=C/c3ccc(O)cc3)COC(=O)/C=C/c3ccccc3)c2O)cc1 (racemic) | > 50 | > 50 | > 50 | > 10 | > 50 | > 50 | > 50 | 25 (≈ 17.5 µg/mL) | > 50 | > 50 | > 50 | > 50
COc1ccc(CCC(=O)c2c(O)c3c(c4c2O[C@@H](c2ccc(O)cc2)[C@H](C/C=C/c2ccc(O)cc2)C4)O[C@@H](c2ccc(O)cc2)[C@H](O)C3)cc1 (racemic) | 25 (≈ 17.5 µg/mL) | 25 (≈ 17.5 µg/mL) | 25 (≈ 17.5 µg/mL) | > 10 | 13 (≈ 9.11 µg/mL) | 25 (≈ 17.5 µg/mL) | 25 (≈ 17.5 µg/mL) | 50 (≈ 35 µg/mL) | 25 (≈ 17.5 µg/mL) | 25 (≈ 17.5 µg/mL) | 50 (≈ 35 µg/mL) | 50 (≈ 35 µg/mL)
COc1ccc(CCC(=O)c2c(O)c3c(c4c2OC(c2ccc(O)cc2)C(C/C=C/c2ccc(O)cc2)C4)OC(c2ccc(O)cc2)C(C/C=C/c2ccc(O)cc2)C3)cc1 (racemic) | > 50 | > 50 | > 50 | > 10 | > 50 | > 50 | > 50 | > 50 | > 50 | > 50 | > 50 | > 50

Reference: ChEMBL document CHEMBL4425163, “Structure elucidation of anti-methicillin resistant Staphylococcus aureus (MRSA) flavonoids from balsam poplar buds” (Bioorg Med Chem, 2016)
